Data set [1] can be described thus: AUC (0 to t) in SCID mouse at 3 mg/kg, po by LC-MS/MS analysis. To be noted: in vivo. Also on record: dose 3 mg/kg. It counts as ADME, organism-based. The method, boiled down:
(§1)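 Nontumor-bearing male mice were given a single oral gavage dose in 100% PEG200. Three mice were sacrificed per time point, and 300 μL blood was taken from each for plasma, stored at −80 °C. Drug was quantified by LC–MS/MS on a C18 column with a 0.1% formic acid water/acetonitrile gradient at 0.4 mL/min. Parameters came from noncompartmental analysis.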

The nature of data set [2]: Oral bioavailability in SCID mouse at 3 mg/kg by LC-MS/MS analysis. To be noted: in vivo. It counts as ADME, organism-based.
Data set [3] in a line: Half life in SCID mouse at 1 mg/kg, iv by LC-MS/MS analysis. It counts as ADME, organism-based. To be noted: in vivo. The method, boiled down:
(§2)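 Male mice were given a single intravenous dose. Plasma drug levels were measured by a validated LC–MS/MS method (C18 column, 0.1% formic acid water/acetonitrile gradient, 0.4 mL/min). Parameters came from noncompartmental analysis.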

A short description of data set [4]: Tmax in SCID mouse at 3 mg/kg, po by LC-MS/MS analysis. It is filed as ADME, organism-based. To be noted: in vivo. A digest of the protocol:
as §1

Data set [5] can be described thus: Half life in SCID mouse at 3 mg/kg, po by LC-MS/MS analysis. It is filed as ADME, organism-based. Particulars: in vivo. A digest of the protocol: as §1
Data set [6] is described as follows: AUC (0 to t) in SCID mouse at 1 mg/kg, iv by LC-MS/MS analysis. Particulars: in vivo. Also on record: dose 1 mg/kg. It counts as ADME, organism-based. The method, boiled down: as §2
The nature of data set [7]: Cmax in SCID mouse at 3 mg/kg, po by LC-MS/MS analysis. It counts as ADME, organism-based. Also on record: route oral, dose 3 mg/kg. To be noted: in vivo. A digest of the protocol:
as §1

Data set [8] in a line: Volume of distribution at steady state in SCID mouse at 1 mg/kg, iv by LC-MS/MS analysis. It counts as ADME, organism-based. To be noted: in vivo, read-out: Vdss. A digest of the protocol:
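Male mice were used, three sacrificed per time-point, with 300 μL blood collected and plasma stored at −80 °C. Drug was quantified by a validated LC–MS/MS method on a C18 column with a 0.1% formic acid water/acetonitrile gradient at 0.4 mL/min. PK parameters were derived by noncompartmental analysis.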

Data set [9] addresses Protein cereblon/Androgen receptor (Homo sapiens, UniProt P10275+Q96SW2). As to the kind of experiment: Protac activity at CRBN/AR in human VCaP cells assessed as AR degradation after 24 hrs by Western blot analysis. It counts as cell-based.

This is an account of results in ChEMBL document CHEMBL4842372, “Discovery of ARD-2585 as an Exceptionally Potent and Orally Active PROTAC Degrader of Androgen Receptor for the Treatment of Advanced Prostate Cancer” (J Med Chem, 2021).

Protein cereblon/Androgen receptor, sequence (P10275 whole entry): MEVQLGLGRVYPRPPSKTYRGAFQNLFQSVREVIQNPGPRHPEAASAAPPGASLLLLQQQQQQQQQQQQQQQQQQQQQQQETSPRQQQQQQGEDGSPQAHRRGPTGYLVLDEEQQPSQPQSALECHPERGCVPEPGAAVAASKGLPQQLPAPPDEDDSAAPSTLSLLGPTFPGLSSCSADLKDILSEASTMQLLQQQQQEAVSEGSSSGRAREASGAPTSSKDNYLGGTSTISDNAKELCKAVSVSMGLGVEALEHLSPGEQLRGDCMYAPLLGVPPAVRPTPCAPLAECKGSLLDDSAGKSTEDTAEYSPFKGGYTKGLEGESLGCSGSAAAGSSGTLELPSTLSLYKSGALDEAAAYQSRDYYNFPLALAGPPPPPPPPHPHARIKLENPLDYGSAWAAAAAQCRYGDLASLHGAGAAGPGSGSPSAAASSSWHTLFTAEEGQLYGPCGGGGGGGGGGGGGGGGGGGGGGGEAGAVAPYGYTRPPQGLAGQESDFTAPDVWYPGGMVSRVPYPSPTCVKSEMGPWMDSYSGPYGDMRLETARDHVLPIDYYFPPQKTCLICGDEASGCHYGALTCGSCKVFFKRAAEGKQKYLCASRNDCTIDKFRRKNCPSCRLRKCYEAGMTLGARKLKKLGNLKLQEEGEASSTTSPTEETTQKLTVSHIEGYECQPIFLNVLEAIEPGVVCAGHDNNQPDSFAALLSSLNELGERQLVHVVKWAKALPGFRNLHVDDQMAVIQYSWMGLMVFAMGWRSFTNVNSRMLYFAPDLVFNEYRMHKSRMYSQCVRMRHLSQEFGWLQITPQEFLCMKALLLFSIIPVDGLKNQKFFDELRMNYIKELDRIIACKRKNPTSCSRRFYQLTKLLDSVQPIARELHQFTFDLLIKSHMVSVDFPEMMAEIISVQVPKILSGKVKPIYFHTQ
Protein cereblon/Androgen receptor, sequence (Q96SW2 whole entry): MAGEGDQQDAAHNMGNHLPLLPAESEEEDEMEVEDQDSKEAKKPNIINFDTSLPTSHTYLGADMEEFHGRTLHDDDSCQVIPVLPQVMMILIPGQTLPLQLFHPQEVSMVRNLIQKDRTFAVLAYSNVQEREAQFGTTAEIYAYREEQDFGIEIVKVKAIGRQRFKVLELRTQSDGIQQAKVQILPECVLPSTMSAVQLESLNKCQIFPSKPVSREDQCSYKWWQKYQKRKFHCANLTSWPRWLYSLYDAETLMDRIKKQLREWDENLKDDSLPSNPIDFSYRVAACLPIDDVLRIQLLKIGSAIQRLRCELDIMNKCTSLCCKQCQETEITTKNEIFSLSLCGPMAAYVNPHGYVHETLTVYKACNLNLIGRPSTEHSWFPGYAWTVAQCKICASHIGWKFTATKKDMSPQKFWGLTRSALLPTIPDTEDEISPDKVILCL

As for `N#Cc1ccc(O[C@H]2CC[C@H](NC(=O)c3ccc(N4CCC(N5CCN(c6ccc7c(c6)C(=O)N(C6CCC(=O)NC6=O)C7=O)CC5)CC4)cc3)CC2)cc1Cl` (some centres undefined), the values for the AUC(0-t) in data set [1] and in data set [6] were 2150 ng·h/mL and 2420 ng·h/mL, respectively. The compound also came in with a F in data set [2] of 30%. In addition, the half-life in data set [3] was 366 min; in data set [5] it was 336 min. Moreover, the Tmax in data set [4] stood at 4 h. Moreover, the Cmax in [7] was 207 ng/mL. In addition, the Vd in data set [8] was found to be 3 L/kg. Further, the DC50 in data set [9] turned out to be 0.2 nM.
